# According to PubChem BioAssay AID492951 (Molecular Libraries Program, Specialized Chemistry Center, …, 2010):
# The source made the active and inactive calls.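 How the source made its calls: active means inhibition above 10%; inactive means the rest.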
# Biological target: Hexokinase-4 (Homo sapiens) (UniProt P35557)
# Test: hGlck enzyme activity off-target inhibitors – biochemical, recombinant hGlck, counter-screen for TbHK1 inhibitor project (AID 492951)
# Settings: G6PDH-coupled NADH absorbance 340 nm, at 10 µM; active compounds read high
# Method in brief: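 Material: Recombinant human glucokinase, G6PDH-coupled | Medium: TEA buffer pH 7.9 with 3.3 mM MgCl2, 0.75 mM NAD+ | Also added: 20 mM glucose as reaction starter, plus 1 mM ATP | Compound dosing: One dose, 10 µM final | Schedule: 10 min preincubation at room temperature | Measured by: A340 of NADH | Repeats: Three replicates per compound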
# Hexokinase-4 (Homo sapiens), sequence (P35557 whole entry, looked up): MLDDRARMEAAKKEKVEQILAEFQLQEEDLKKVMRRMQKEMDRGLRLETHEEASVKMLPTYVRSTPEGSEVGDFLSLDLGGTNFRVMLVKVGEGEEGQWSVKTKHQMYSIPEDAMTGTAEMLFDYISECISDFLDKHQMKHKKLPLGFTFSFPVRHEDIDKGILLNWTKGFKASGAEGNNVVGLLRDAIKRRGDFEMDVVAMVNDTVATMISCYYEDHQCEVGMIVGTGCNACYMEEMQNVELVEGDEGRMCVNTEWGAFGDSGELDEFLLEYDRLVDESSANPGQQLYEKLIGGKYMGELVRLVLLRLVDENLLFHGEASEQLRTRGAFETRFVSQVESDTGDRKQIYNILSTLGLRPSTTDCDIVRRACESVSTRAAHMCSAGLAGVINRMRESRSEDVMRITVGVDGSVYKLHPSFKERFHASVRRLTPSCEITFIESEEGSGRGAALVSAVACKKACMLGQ
Structure (SMILES),inhibition,outcome
O=c1c2cc(F)ccc2sn1-c1ccccc1,50.1% (active),–
O=c1c2ccc([N+](=O)[O-])cc2sn1-c1ccccc1,1.5% (inactive),–
CC(C(=O)Nc1ccccc1)n1sc2ccccc2c1=O (stereo not drawn),9.6% (inactive),–
CCCCCCC(=O)Nc1cc(Cl)ccc1C(=O)O,–,inactive
COc1cccc(-n2sc3ccccc3c2=O)c1,49.9% (active),–
COc1ccc(C(=O)Nc2cc(Cl)ccc2[N+](=O)[O-])cc1,–,inactive
CC(=O)Nc1ccc2sn(-c3ccccc3)c(=O)c2c1,51.9% (active),–
O=c1c2cc(Br)ccc2sn1-c1ccccc1,38.4% (active),–
O=C(Cn1sc2ccccc2c1=O)Nc1ccccc1Cl,–,inactive
CC1(c2ccc(C(=O)Nc3cc(Cl)ccc3C(=O)O)cc2)CC1,–,inactive
O=C(O)c1ccc(Cl)cc1NC(=O)C1CCOCC1,–,inactive
COc1ccc(C(=O)O)c(NC(=O)c2ccc(Cl)cc2)c1,15.8% (active),–
O=c1c2cccnc2sn1-c1ccccc1,91.5% (active),–
COc1ccc(C(=O)Nc2cc(C(=O)O)ccc2Cl)cc1,–,inactive
Cc1ccc(NC(=O)Cn2sc3ccccc3c2=O)cc1,2.1% (inactive),–
Cc1ccccc1-n1sc2cc(F)ccc2c1=O,–,inactive
O=C(O)c1ccccc1NC(=O)c1ccccc1C(=O)O,–,inactive
COc1ccc(S(=O)(=O)Nc2cc(Cl)ccc2C(=O)O)cc1,–,inactive
O=C(Cn1sc2ccccc2c1=O)Nc1ccccc1Br,9% (inactive),–

Structure (SMILES),inhibition,outcome
COc1ccc(C(=O)N(C)c2cc(Cl)ccc2C(=O)O)cc1,6.7% (inactive),–
O=c1c2cc(F)c(F)cc2sn1-c1ccccc1,16.9% (active),–
CC(C)(C)c1ccc(C(=O)N2CCC(=O)c3ccc(Cl)cc32)cc1,–,inactive
O=C(Nc1cc(Cl)ccc1C(=O)O)c1ccc(-c2ccccc2)cc1,27.6% (active),–
O=C(Nc1cc(Cl)ccc1C(=O)O)c1cocn1,–,inactive
N#Cc1ccc(Oc2ccc3c(c2)B(O)OC3)cc1,–,inactive
O=C(Cn1sc2ccccc2c1=O)Nc1ccc(Cl)cc1,–,inactive
O=c1c2ccc(F)cc2sn1Cc1ccccc1,56.1% (active),–
COc1ccc(N2C(=O)c3ccc(Cl)cc3C2=O)cc1,–,inactive
O=C(Nc1cc(Cl)ccc1C(=O)O)c1ccc(-c2cccs2)cc1,30.3% (active),–
COc1ccc(C(=O)NC(CC(=O)O)c2ccc(Cl)cc2)cc1 (stereo not drawn),–,inactive
COC(=O)c1ccc(Cl)cc1NS(=O)(=O)c1ccc(OC)cc1,–,inactive
COc1ccc(C(=O)NC(C(=O)O)c2ccccc2)cc1 (stereo not drawn),–,inactive
CC(C)(C)c1ccc(C(=O)Nc2cc(Cl)ccc2-c2nn[nH]n2)cc1,28.4% (active),–
N#Cc1ccc(NC(=O)Cn2sc3ccccc3c2=O)cc1,–,inactive
COc1ccc2c(c1)CN(c1cc(Cl)ccc1C(=O)O)C2=O,–,inactive
CC(C)(C)c1ccc(C(=O)Nc2cc(Cl)c(Cl)cc2C(=O)O)cc1,–,inactive
COc1ccc(C(=O)Nc2cc(C(F)(F)F)ccc2C(=O)O)cc1,10.5% (active),–
O=C(Nc1cc(Cl)ccc1C(=O)O)c1ccc(Cc2ccccc2)cc1,–,inactive
